Experimental data as given in ChEMBL document CHEMBL1221407, “Anthraquinone, cyclopentanone, and naphthoquinone derivatives from the sea fan-derived fungi Fusarium spp. PSU-F14 and PSU-F135” (J Nat Prod, 2010).
Values after ≈ are worked out from the molar mass of the structure shown. Active and inactive are the calls of the source. No cut-off for these calls is given here.

Assays:
Plasmodium falciparum = assay: Antimalarial activity against multidrug-resistant Plasmodium falciparum K1 by microculture radioisotope technique; assay type: functional, organism-based
[1] = test system: Mycobacterium tuberculosis; assay: Antimycobacterial activity against Mycobacterium tuberculosis H37Ra by green fluorescent protein-based fluorescent assay; assay type: functional
KB = assay: Cytotoxicity against human KB cells; assay type: functional, cell-based
How it was run: (§1)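 KB (oral human carcinoma) and MCF-7 (human breast cancer) cells; resazurin microplate assay.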

MCF7 = assay: Cytotoxicity against human MCF7 cells; assay type: functional, cell-based; how it was run: as §1
Vero = assay: Cytotoxicity against african green monkey Vero cells; assay type: cell-based, Chlorocebus sabaeus
How it was run: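 Vero cells (African green monkey kidney fibroblasts), noncancerous; run in triplicate by the method of Hunt and co-workers.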

Cryptococcus neoformans = assay: Antimicrobial activity against Cryptococcus neoformans by colorimetric broth microdilution test; assay type: functional
How it was run: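 Colorimetric broth microdilution run to CLSI M27-A2 (reference broth dilution method for yeasts) and Drummond and Waigh.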

Nannizzia gypsea = assay: Antimicrobial activity against Microsporum gypseum by colorimetric broth microdilution test; assay type: functional
How it was run: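 Colorimetric broth microdilution run to CLSI M38-A (broth dilution method for filamentous fungi) and Drummond and Waigh.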

[2] = Plasmodium falciparum, K1, read-out: IC50
[3] = Homo sapiens, KB, read-out: IC50
[4] = Chlorocebus sabaeus, Vero, read-out: IC50

Row | SMILES | IC50 (Plasmodium falciparum; [2]) [µM] | IC50 (Plasmodium falciparum) | MIC [1] | IC50 (KB; kb) | IC50 (MCF7) [µM] | IC50 (Vero; vero) | IC50 (KB; [3]) [µM] | IC50 (Vero; [4]) [µM] | MIC (Cryptococcus neoformans) [µM] | MIC (Nannizzia gypsea) [µM]
1 | C[C@H]1[C@@H](O)O[C@@H]2O[C@@]3(C)CC[C@H]4[C@H](C)CC[C@@H]1[C@@]24OO3 [ARTENIMOL] | 0.004 | – | – | – | – | – | – | – | – | –
2 | COc1cc(O)c2c(c1O)C(=O)c1cc(C)ccc1C2=O [AUSTROCORTIRUBIN] | – | Not Active | inactive | Not Active | 6.3 | Not Active | – | – | – | –
3 | COc1cc(O)c2c(c1O)[C@@H](O)[C@@H](CC(C)=O)[C@@H](CO)C2=O [FUSARNAPHTHOQUINONE A] | – | Not Active | inactive | – | 22 | Not Active | 130 | – | – | –
4 | COC1=CC(=O)c2c(O)c(C)c(CC(C)=O)c(O)c2C1=O [JAVANICIN] | 12 | – | inactive | – | 13 | – | 5.7 | 170 | – | –
5 | CO[C@@H]1CC(=O)c2c(O)c(C)c3cc(C)oc3c2[C@@H]1O [FUSARNAPHTHOQUINONE B] | – | – | – | – | – | – | – | – | > 200 | > 200
6 | NNC(=O)c1ccncc1 [ISONIAZID] | – | – | 0.17 µM (≈ 0.0233 µg/mL) | – | – | – | – | – | – | –
7 | COc1cc(O)c2c(c1O)[C@H](O)[C@H]1C[C@](C)(O)[C@H](O)[C@@H](O)[C@@H]1C2=O [9ALPHA-HYDROXYHALOROSELLINIA A] | 25 | – | 39 µM (≈ 13.3 µg/mL) | – | 6.2 | – | 49 | 54 | – | –
8 | COC1=CC(=O)c2c(O)c3c(c(O)c2C1=O)C[C@](C)(O)[C@H](O)[C@H]3O [BOSTRYCIN] | 9.8 | – | inactive | – | 2.7 | – | 0.9 | 4.2 | – | –
9 | COC1=CC(=O)c2c(O)c3c(c(O)c2C1=O)CC(C)(O)OC3 (stereo not given) [FUSARUBIN] | – | Not Active | inactive | – | 9.8 | – | 14 | 79 | > 200 | > 200
10 | COC1=CC(=O)c2c(O)c3c(c(O)c2C1=O)C=C(C)OC3 [ANHYDROFUSARUBIN] | 14 | – | 87 µM (≈ 25.1 µg/mL) | – | 0.9 | – | 2 | 58 | – | –
11 | COc1cccc2c1C(=O)c1c(O)c3c(c(O)c1C2=O)C[C@@](O)(C(=O)CO)C[C@@H]3O[C@H]1C[C@H](N)[C@H](O)[C@H](C)O1 [DOXORUBICIN] | – | – | – | – | 2.18 | – | 0.33 | – | – | –
12 | Cc1c2ccncc2c(C)c2c1[nH]c1ccccc12 [ELLIPTECINE] | – | – | – | – | – | – | 1.1 | 4.47 | – | –
13 | COC1=CC(=O)c2c(cc3c(c2O)C[C@@H](O)[C@@](C)(O)C3)C1=O [NIGROSPORIN B] | 13 | – | 41 µM (≈ 12.5 µg/mL) | – | 5.4 | – | 88 | 29 | – | –
14 | COc1cc(O)c2c(c1O)[C@H](O)[C@H]1C[C@](C)(O)[C@H](O)C[C@@H]1C2=O | – | Not Active | inactive | – | 15 | – | 19 | 57 | – | –
